The source of these data is ChEMBL document CHEMBL1770139, “Synthesis of 'clickable' acylhomoserine lactone quorum sensing probes: unanticipated effects on mammalian cell activation” (Bioorg Med Chem Lett, 2011).

In one experiment the test system is BMDM. Description: Induction of PARP cleavage in mouse BMDM cells at 50 uM after 90 mins by Western blot analysis. Type of experiment: cell-based. The essentials:
(§1)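 Primary bone marrow-derived macrophages exposed to alkynyl AHL analogue at 50 μM for 90 minutes. Cell extracts were probed by Western blot for p38 phosphorylation, eIF2α phosphorylation and PARP cleavage.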

For experiment [1], the target named is MAP kinase p38 (Mus musculus) (UniProt P47811+O08911+Q9WUI1+Q9Z1B7). Description: Induction of phosphorylation of p38 in mouse BMDM cells at 50 uM after 90 mins by Western blot analysis. Type of experiment: cell-based. The gist of the method:
as §1
A general note: A western blot detects proteins with antibodies after separation by electrophoresis.

Another experiment deals with Pseudomonas aeruginosa. Description: Induction of quorum sensing activity in lasI/rhlI-deleted Pseudomonas aeruginosa PAO-JP2 expressing plasmid pKD201 containing a LasI reporter coupled to the luxCDABE assessed as relative luminescence units normalized with respect to cell viability at 1 uM after 4 hrs by autoinducer activity assay. The gist of the method:
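Autoinducer assay in P. aeruginosa luminescence reporter strain PAO-JP2, a PAO1 lasI/rhlI double mutant carrying luxABCDE.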

The target in experiment [2] is Eukaryotic translation initiation factor 2 subunit 1 (Mus musculus) (UniProt Q6ZWX6). Description: Induction of phosphorylation of eIF2alpha in mouse BMDM cells at 50 uM after 90 mins by Western blot analysis. The format is cell-based. The essentials:
as §1

The source made the active and inactive calls. The calls are words filed in the database; no cut-off is given here.

Sequence of Eukaryotic translation initiation factor 2 subunit 1 (Mus musculus) (Q6ZWX6 whole entry): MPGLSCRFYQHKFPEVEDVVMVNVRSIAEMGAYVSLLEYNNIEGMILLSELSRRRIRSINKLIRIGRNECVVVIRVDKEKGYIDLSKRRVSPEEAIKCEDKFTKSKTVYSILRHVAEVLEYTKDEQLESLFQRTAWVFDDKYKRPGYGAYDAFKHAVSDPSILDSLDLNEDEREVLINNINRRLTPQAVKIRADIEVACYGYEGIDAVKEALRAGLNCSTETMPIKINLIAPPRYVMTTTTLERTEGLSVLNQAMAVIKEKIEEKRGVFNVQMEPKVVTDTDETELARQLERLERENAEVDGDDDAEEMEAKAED

As for `[N-]=[N+]=NCCCCCCCCCC(=O)CC(=O)N[C@H]1CCOC1=O`, the outcome (in the experiment with BMDM; in experiment [1]; in experiment [2]) was Active. For the same compound, in the experiment on Pseudomonas aeruginosa, the outcome was inactive.
Take `CCCCCCCCCC(=O)CC(=O)N[C@H]1CCOC1=O`: the outcome (in the experiment on BMDM; in experiment [1]; in the experiment on Pseudomonas aeruginosa; in experiment [2]) was Active.
For the compound `[N-]=[N+]=NCCCCCCCCCC(=O)CC(=O)N[C@@H]1CCOC1=O`, the outcome (with BMDM; in experiment [1]; with Pseudomonas aeruginosa; in experiment [2]) was inactive.
For the compound `C#CCCCCC(=O)CC(=O)N[C@H]1CCOC1=O`, the outcome (in the experiment on BMDM; in experiment [1]; in the experiment on Pseudomonas aeruginosa; in experiment [2]) was inactive.
For the compound `C#CCCCCCCCCC(=O)CC(=O)N[C@H]1CCOC1=O`, the outcome (with BMDM; in experiment [1]; with Pseudomonas aeruginosa; in experiment [2]) was Active.
